Only some compounds are listed: those with a hit (about 4.7% of all), similar ones and a draw of the others.
Cl transport mod: KCC2 (human) Cl- transport modulation | AID 1456 | Q9H2X9 | B-score of Tl+ flux slope (higher = more flux/activation; lower = inhibition) at 10 µM | KCC2 cells, thallium flux FluoZin-2 fluorescence | 190,000 tested, 2.2% active;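 active = thallium flux slope and its plate-corrected score both differing from the plate sample mean at a set confidence after two filtering rounds, in either direction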;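 note: slope of fluorescence scaled to starting intensity during 10 to 20 s after thallium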
MrgX1 PAM: human MrgX1 positive allosteric modulation, primary screen; Q96LB2; MrgX1-HEK293, Fluo-4 calcium flux, FDSS; stronger effect = higher value; B-score at 10 µM; 310,000 tested, 0.63% active;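 active = plate-corrected calcium response at least 3 library SD above typical, normal starting fluorescence, not activating the receptor alone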;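 note: compound read alongside a low EC10 to EC30 dose of BAM8-22 agonist; peak minus trough fluorescence over baseline measured at the second addition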
Target sequence (Q96LB2 whole entry, looked up): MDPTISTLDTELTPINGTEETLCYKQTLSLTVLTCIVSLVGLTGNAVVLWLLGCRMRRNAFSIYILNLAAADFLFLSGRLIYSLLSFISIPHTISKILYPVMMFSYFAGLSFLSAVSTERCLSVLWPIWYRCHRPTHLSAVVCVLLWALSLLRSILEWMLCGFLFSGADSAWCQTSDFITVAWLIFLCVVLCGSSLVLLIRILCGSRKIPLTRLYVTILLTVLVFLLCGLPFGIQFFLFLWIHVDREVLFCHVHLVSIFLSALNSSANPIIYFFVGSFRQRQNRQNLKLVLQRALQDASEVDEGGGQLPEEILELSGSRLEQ
RGS4 inh: inhibitors of human RGS4; P49798; HEK293 M3R/RGS4 inducible, Fluo-4 calcium flux; stronger effect = higher value; triggered by carbachol at its EC20; B-score at 10 µM; 310,000 tested, 0.45% active; AID 463165;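 active = B-score, a plate-corrected calcium signal, over three deviations above library mean, with baseline fluorescence within five deviations of library mean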;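 note: RGS4 expression induced by doxycycline in cells with stable M3 receptor; B-score is computed from the integrated fluorescence ratio over baseline after carbachol; higher B-score means a larger calcium signal and so more RGS4 inhibition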
Target sequence (P49798 whole entry, looked up): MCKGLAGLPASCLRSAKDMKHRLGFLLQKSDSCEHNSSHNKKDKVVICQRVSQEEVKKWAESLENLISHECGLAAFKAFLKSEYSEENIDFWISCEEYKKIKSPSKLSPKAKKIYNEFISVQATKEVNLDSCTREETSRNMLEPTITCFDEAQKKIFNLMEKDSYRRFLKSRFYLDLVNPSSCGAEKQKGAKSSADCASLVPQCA
MrgX1 antag: human MrgX1 receptor antagonism, primary screen. Q96LB2. MRGX1-HEK293 calcium flux, Fluo-4, BAM8-22 antagonism; stronger effect = lower value. B-score at 10 µM. 310,000 tested, 1.3% active. AID 588676;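 active = calcium-response B-score plate-corrected more than 3 library SD below zero, starting fluorescence within 5 deviations, no agonist response on first addition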;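 note: peak minus trough fluorescence over baseline after final BAM8-22 challenge near maximal dose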
MrgX1 ag: human MrgX1 receptor agonism, primary screen. MrgX1-HEK293 cells, Fluo-4 calcium fluorescence, agonist mode; stronger effect = higher value. B-score at 10 µM. 310,000 tested, 0.44% active. AID 588627;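 active = calcium response B-score plate-corrected fluorescence ratio at least 3 library SD, with starting fluorescence B-score inside 5 SD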
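Test system: Stable human MrgX1 HEK293 cell line | Schedule: Overnight plating before 1 h dye loading | Read-out basis: Baseline-normalised fluorescence change ratio, B-scored | Detection: Kinetic calcium dye fluorescence, Fluo-4 NW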
RGS4 act: potentiators or activators of RGS4; HEK293 M3R/inducible RGS4, carbachol calcium flux Fluo4; stronger effect = lower value; AID 463111; 310,000 tested, 0.92% active; B-score at 10 µM;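 active = B-score of the integrated calcium signal more than 4 SD below the library mean, with starting fluorescence not abnormally high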;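 note: negative B-score means reduced calcium response which marks RGS4 activation or potentiation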
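Detection: kinetic calcium fluorescence imaging with Fluo4-AM dye, 2 µM / Material: HEK293 cells with stable M3R and inducible RGS4 / Schedule: recording 10 s baseline at 1 Hz, 100 s post-agonist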
MrgX1 antag conf: reconfirmed antagonist of human MrgX1 receptor signaling. 2,300 tested, 19% active. shares compounds with MrgX1 antag. remaining BAM8-22 calcium response % of control (stronger effect = lower value), % at 10 µM. MrgX1-HEK293, BAM8-22 calcium flux, Fluo-4; stronger effect = lower value;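 active = remaining agonist calcium response no higher than 100% minus 3 SD of agonist-only control wells, with starting fluorescence near control levels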;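 note: agonist BAM8-22 given at a near maximal EC90 to ECmax level; peak minus minimum fluorescence divided by baseline after agonist addition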
HEK293 Ca flux: MrgX1 antagonist counter-screen hit in parental HEK293 cells | shares compounds with MrgX1 antag | AID 624111 | 4,000 tested, 2% active | fluorescence ratio F(max-min)/F0 at 10 µM | Fluo-4 calcium fluorescence, FDSS;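 active = duplicate-averaged calcium fluorescence ratio at least three times the standard deviation of buffer wells, a nonspecific response in parental cells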
HEK293 Ca counter: counter-screen for MrgX1 allosteric activators: effect in parental HEK293 cells. shares compounds with MrgX1 antag. parental HEK293 calcium flux, Fluo-4 fluorescence ratio; stronger effect = higher value. fluorescence ratio F(max-min)/F0 at 10 µM. 4,000 tested, 0.4% active. AID 624114;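 active = calcium fluorescence ratio, averaged over duplicates, at least 3 SD of the buffer-well ratio, meaning a nonspecific response in receptor-free cells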;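 note: untransfected parental HEK293 lacking MrgX1 used as counterscreen for MrgX1 allosteric activators; fluorescence change taken during the second addition on a kinetic imager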
HEK293 Ca cntr2: counter-screen for MrgX1 activators: effect in parental HEK293 cells. shares compounds with MrgX1 antag. 4,000 tested, 8.7% active. fluorescence ratio F(max-min)/F0 at 10 µM. Fluo-4 calcium fluorescence (FDSS); stronger effect = higher value;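 active = calcium fluorescence ratio at least three times the spread of buffer wells, meaning a non-specific response in parental cells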
The depositor's hits bear a star; i = inactive; / = no result shown.

SMILES	Cl transport mod	MrgX1 PAM	RGS4 inh	MrgX1 antag	MrgX1 ag	RGS4 act	MrgX1 antag conf	HEK293 Ca flux	HEK293 Ca counter	HEK293 Ca cntr2
O=C(c1cc(-c2ccccn2)nc2ccc(Br)cc12)N1CCN(S(=O)(=O)c2ccccc2)CC1	-0.252	i	i	-6.7*	i	i	i	i	i	i
CCOc1ccc(S(=O)(=O)N(CC(=O)Nc2cccnc2)c2ccc(F)cc2)cc1	/	i	i	i	i	i	/	/	/	/
COC(=O)CSc1nc(C)cc(C(F)(F)F)c1C#N	0.206	i	i	i	i	i	/	/	/	/
CC1C(=NO)C(C)C(c2ccccc2)NC1c1ccccc1 (centres undefined)	/	i	i	i	i	i	/	/	/	/
c1ccc(Nc2ccccc2Nc2ccccn2)nc1	/	i	i	-4.72*	i	i	78.4%*	i	i	i
CCc1cc(C(=O)NNC(=S)Nc2ccccc2C)cs1	0.866	i	i	i	i	i	/	/	/	/
CC(=O)Nc1ccc(S(=O)(=O)Nc2nc3nc(-c4ccccc4)cc(-c4ccccc4)n3n2)cc1	/	i	i	-6.38*	i	i	81.4%*	i	i	i
Cc1cc(C)cc(OCCNC(=O)C2CCN(S(=O)(=O)c3ccccc3)CC2)c1	/	i	i	i	i	i	/	/	/	/
Cc1ccc(Nc2nc(=O)c3cc([N+](=O)[O-])ccc3s2)cc1	2.5	i	i	i	i	i	/	/	/	/
Cc1nn(C)cc1CN(C)C(=O)c1nn2c(c1Cl)NC(c1cccs1)CC2C(F)(F)F (centres undefined)	-0.453	i	i	-4.98*	i	i	73.7%*	i	i	i
Cc1ccc2c(=O)cc(C(=O)NC3CCS(=O)(=O)C3)oc2c1C (centres undefined)	/	i	i	i	i	i	/	/	/	/
O=C(O)[C@H](Cc1ccccc1)N1C(=O)c2c(Cl)c(Cl)c(Cl)c(Cl)c2C1=O	/	i	i	-8.65*	i	i	i	i	i	i
COc1cc(NC(=O)CN2C(=O)C(C)N(c3ccc(C)cc3)C2=O)cc(OC)c1 (centres undefined)	/	i	i	-6.46*	i	i	i	i	i	i
CCOC(=O)CNC(=O)CSc1ccc(-c2nc3ccccc3[nH]2)cn1	/	i	i	-4.77*	i	i	i	i	i	i
O=C(Cc1c(Cl)cccc1Cl)Nc1ccc(S(=O)(=O)Nc2ncccn2)cc1	/	i	i	i	i	i	/	/	/	/
COc1ccc(NC(=O)CSc2nc(=O)n(CCN3CCOCC3)c3c2CCC3)c(OC)c1	/	i	i	-7.61*	i	i	i	i	i	i
COc1ccc(CN2CCN(C(=O)Cn3ncn4cccc4c3=O)CC2)c(OC)c1OC	/	i	i	i	i	i	/	/	/	/
O=C(CSc1cccc[n+]1[O-])C12CC3CC(CC(C3)C1)C2	1.17	i	i	i	i	i	/	/	/	/
CC(=O)c1ccc(OC(C)c2nc3ccccc3s2)cc1 (centres undefined)	/	i	i	i	i	i	/	/	/	/
O=C(CCCn1cc([N+](=O)[O-])cn1)Nc1ccc2c(c1)OCO2	/	i	i	i	i	i	/	/	/	/
Fc1ccccc1-c1n[nH]c(=S)n1CC1CCCO1 (centres undefined)	-0.637	i	i	-6.31*	i	i	i	i	i	i
O=C(c1ccc(Cn2cc(Br)cn2)cc1)N1CCN(c2ccccc2)CC1	/	i	i	i	i	i	/	/	/	/
CCCn1c(SCc2ccccn2)nc2c1c(=O)n(C)c(=O)n2C	0.961	i	i	-7.81*	i	i	i	i	i	i
O=C(CN1C(=O)NC2(CCCc3ccccc32)C1=O)N1CCc2ccccc2C1 (centres undefined)	/	i	i	-9.25*	i	i	85.2%*	i	i	i
CC(=O)NCCC(=O)Nc1sc2c(c1-c1nc3ccccc3[nH]1)CCCC2	-0.772	i	i	i	i	i	/	/	/	/
SMILES	Cl transport mod	MrgX1 PAM	RGS4 inh	MrgX1 antag	MrgX1 ag	RGS4 act	MrgX1 antag conf	HEK293 Ca flux	HEK293 Ca counter	HEK293 Ca cntr2
CCOC(=O)C1CCCN(C(=O)Cc2ccc(OC)c(OC)c2)C1 (centres undefined)	/	i	i	-4.84*	i	i	i	i	i	i
Cc1ccc(S(=O)(=O)/N=c2\scc(C)n2C)cc1	/	i	i	-5.49*	i	i	i	i	i	i
O=[N+]([O-])c1cc(C(F)(F)F)ccc1NCCCCNS(=O)(=O)c1ccc(Cl)cc1	-0.43	i	i	i	i	i	/	/	/	/
Cc1ccccc1CS(=O)(=O)CCC(=O)NCc1ccc(F)cc1Cl	/	i	i	i	i	i	/	/	/	/
CC(=O)Nc1ccc(NS(=O)(=O)c2ccc3c(c2)oc(=O)n3C)cc1	/	i	i	i	i	i	/	/	/	/
CC(C)(C)NC(=O)c1ccc(NC(=O)c2ccccc2-c2ccccc2C(=O)O)cc1	/	i	i	i	i	i	/	/	/	/
O=C(Nc1ccc(-c2ccccc2)cc1)c1ccc2c(c1)S(=O)(=O)c1ccccc1C2=O	/	i	i	-4.69*	i	i	i	i	i	i
Cc1ccc(NC(=O)CSc2nnc(-c3cccnc3)n2-c2ccc(C)cc2)cc1	-0.424	i	i	i	i	i	/	/	/	/
COc1cccc(NC(=O)C2CCCN2C(=O)Nc2cccc(F)c2)c1 (centres undefined)	0.378	i	i	-4.92*	i	i	i	i	i	i
COC(=O)c1ccc(NC(=S)Nc2ccccc2)cc1	1.25	i	i	i	i	i	/	/	/	/
CCOC(=O)CCc1c(C)nc2cc(C3CCCN(C(=O)OC(C)(C)C)C3)[nH]n2c1=O (centres undefined)	/	i	/	-5.38*	i	/	i	i	i	i
COc1ccc(NC(=O)CSc2ccccc2)c(OC)c1	1.32	i	i	-9.12*	i	i	i	i	i	i
COc1ccc2nc(NC(=O)Nc3cccc4ccccc34)sc2c1	-0.0111	i	i	i	i	i	/	/	/	/
